The list is not random: actives were taken first. Their share in the collection is about 3.4%.
TAAR1 antag: human TAAR1 antagonism; AID 624466; Q96RJ0; inhibition, % at 3 µM; CHO RD-HGA16 TAAR1, Fluo-8 calcium fluorescence, antagonist; 1.5% of 360,000 active;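 active = inhibition above a per-plate cutoff, the mean inhibition of test compounds on that plate plus 3 SD, cut at about 49% in these data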
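Test system – hTAAR1-expressing CHO RD-HGA16 cells, Gα16-coupled · Also added – β-PEA at EC80 concentration, post-compound challenge · Compound – 3 µM, single point · Incubation – dye loading 75 min at 37 °C, then 30 min room temperature · Measured by – Fluo-8 intracellular calcium dye fluorescence, real-time kinetic reads · Benchmarks – vehicle and agonist controls · Replicates – singlicate, one well per test compound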
CHRM1 PAM: human CHRM1 positive allosteric modulation; P11229; CHO-K1 hM1, Fluo-8 calcium fluorescence, ACh EC20; 0% = ACh EC20, 100% = maximal ACh; activation, % at 3 µM; 0.088% of 360,000 active; in the data active = activation above about 19%, passing the limit was not always enough
Target sequence (P11229 whole entry, looked up): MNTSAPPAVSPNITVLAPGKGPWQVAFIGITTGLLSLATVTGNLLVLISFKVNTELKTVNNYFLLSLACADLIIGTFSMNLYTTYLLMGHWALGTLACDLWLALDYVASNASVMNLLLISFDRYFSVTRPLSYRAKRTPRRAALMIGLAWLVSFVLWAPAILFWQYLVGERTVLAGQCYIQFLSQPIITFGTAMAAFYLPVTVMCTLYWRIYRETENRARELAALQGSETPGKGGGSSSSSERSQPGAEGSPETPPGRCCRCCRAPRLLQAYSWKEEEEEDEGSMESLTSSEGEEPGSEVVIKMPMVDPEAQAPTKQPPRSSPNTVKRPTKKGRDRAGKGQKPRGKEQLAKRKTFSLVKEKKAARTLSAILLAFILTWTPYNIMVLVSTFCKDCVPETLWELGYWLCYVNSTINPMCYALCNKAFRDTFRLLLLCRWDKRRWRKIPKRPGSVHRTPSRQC
CHRM1 antagonist: blocks human M1 muscarinic receptor; P11229; 1.3% of 360,000 active; inhibition, % at 3 µM; CHO-K1 hM1, Fluo-8 calcium fluorescence, ACh EC80 antagonist; AID 588852;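 active = percent inhibition above its own plate's cutoff, namely the mean of that plate's compound wells plus 3 SD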;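 note: peak over basal fluorescence ratio during 140 s after agonist addition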
TAAR1 ag: agonists of human TAAR1 | 0.99% of 360,000 active | activation, % at 3 µM | CHO RD-HGA16 TAAR1, Fluo-8 calcium fluorescence; vehicle wells 0%, saturating PEA agonist 100% | Q96RJ0 | AID 624467;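 active = activation above the mean activation of all test compounds in the run plus 3 SD, cut at about 38% in these data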
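System: CHO RD-HGA16 cells carrying human TAAR1 plus Gα16; Incubation: 17-24 h seeding, 75 min 37 °C dye, 30 min RT; Measured by: Fluo-8 fluorescence, 5 s baseline then 140 s kinetic read; Control set: DMSO and PEA EC100; Replication: single well for each compound.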
M1 ag: agonists of human M1 muscarinic receptor | activation, % at 3 µM | AID 588814 | 0.33% of 360,000 active | CHO-K1 hM1, Fluo-8 calcium fluorescence, agonist mode; 0% DMSO, 100% acetylcholine EC100;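 active = activation above the run's mean compound activation plus 3 SD, cut at about 16% in these data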;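 note: peak over basal fluorescence ratio within a 140 s kinetic read after compound addition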
Hits are given with their value; - = inactive; . = no result shown.

SMILES	TAAR1 antag	CHRM1 PAM	CHRM1 antagonist	TAAR1 ag	M1 ag
c1ccc(Oc2cccc(OCCCCN3CCCC3)c2)cc1	-	-	40	-	-
Cc1ccccc1NC(=O)COc1coc(CN2CCCc3ccccc32)cc1=O	-	26	-	-	-
C=CCc1cccc2cc(C(=O)N(CC)CC)c(=O)oc12	105.5	-	-	-	-
COc1ccccc1N(C)S(=O)(=O)c1ccc(C(=O)NCC2CCCCC2)cc1	53	-	-	-	-
CC(=O)Nc1cc(-c2ccccc2)cn2c(-c3cccc(C(C)=O)c3)cnc12	49	-	-	-	-
c1ccc(-c2ccc(OCCCNC3CCCC3)cc2)cc1	-	-	36	-	-
CCCCCCCCCCCCN1CCSCCS1(=O)=O	-	.	.	-	.
O=C1CC(O)C(Cc2ccccc2)N1 (stereo unspecified)	-	.	.	-	.
Cc1cccc(C(=O)NC(=S)NNC(=O)c2cccs2)c1	61	-	-	129	19
Cc1cc(C(=O)CSc2nc(N)cc(N)n2)c(C)n1CCc1ccc(F)cc1	-	-	-	38.9	-
CC1(C(=O)NS(=O)(=O)c2ccc(F)cc2F)CCN1C(=O)CC(c1ccccc1)c1ccccc1 (stereo unspecified)	-	-	-	-	-
CCOC(=O)C1(CCOc2ccccc2)CCN(Cc2ccc(C(=O)OC)cc2)CC1	-	-	42.1	-	-
Cc1ccc2nc(SCC(=O)c3ccc(O)cc3O)[nH]c2c1	-	-	-	40.9	-
COc1cccc(C2SCC(=O)N2c2ccc(C)cc2)c1OC (stereo unspecified)	-	-	58.0	-	-
Nc1cc2cccnc2cc1Cl	-	-	-	-	-
Cc1cc(/C=N/NC(N)=S)c(O)c(/C=N/NC(N)=S)c1	-	-	-	50	-
NS(=O)(=O)c1ccc(CCNC(=O)COC(=O)CCc2ccccc2)cc1	-	-	-	-	-
CCN(CC)C1CCN(Cc2c(C(=O)N3CCCCCCC3)nc3ccc(Cl)cn23)C1 (stereo unspecified)	-	-	32	-	-
O=C(N[C@H](C(=O)N1CCC[C@H]1C(=O)NC1CCCC1)C1CCCCC1)c1nccs1	-	.	.	-	.
O=C(COC(=O)c1ccc(O)cc1)Nc1cc(C(F)(F)F)ccc1Cl	-	-	-	38	-
C[C@@H]1CCCN1[C@H]1CS(=O)(=O)N[C@@H]1COCc1ccccc1	-	-	-	-	-
COc1ccc2c(c1)CC/C(=C\c1ccc(OC)c(Cn3nc(C)cc3C)c1)C2=O	-	-	-	44	-
O=C(c1ncn(Cc2ccccc2)c1C(=O)N1CCc2ccccc2C1)N1CCc2ccccc2C1	-	-	-	41	-
C/C=C/c1cccc(-c2nc(C(=O)NC3CCC3)cc3c2[C@H](CCO)N(S(=O)C(C)(C)C)C3)c1 (stereo partly specified)	-	-	-	-	-
COc1ccc(-c2nnc3ccc(SCC(=O)Nc4nccs4)nn23)cc1OC	-	-	-	-	-
SMILES	TAAR1 antag	CHRM1 PAM	CHRM1 antagonist	TAAR1 ag	M1 ag
Cc1ccsc1CN(C)CC(=O)Nc1ccc([N+](=O)[O-])cc1Cl	52	-	-	-	-
O=C(CN1CCN(S(=O)(=O)c2ccccc2)CC1)Nc1ccccc1C(=O)NC1CC1	-	-	-	-	-
CCC(C)c1ccccc1NC(=O)Cc1coc2cc3c(cc12)CCC3 (stereo unspecified)	-	-	-	-	-
COC(=O)C1=CN(c2ccc(OC)cc2)C(N)=C(C#N)C1c1ccccc1F (stereo unspecified)	-	.	.	-	.
O=C(NCc1cccs1)c1cc(-c2ccc(O)cc2)on1	-	-	-	41	17
COC(=O)CCN(Cc1cccc(OC)c1OC)S(=O)(=O)c1ccccc1Br	-	.	.	-	.
CC(=O)c1ccc(S(=O)(=O)N(CC(=O)NC2CC2)Cc2ccc(F)cc2)cc1	-	-	-	-	-
COc1cccc(-c2cc(C(F)(F)F)n3nc(C(=O)N4CCCCC4c4cccnc4)cc3n2)c1 (stereo unspecified)	-	-	-	-	-
CCOc1ccc(C(=O)NCC(=O)N2CCN(C/C=C/c3ccccc3)CC2)cc1OCC	-	-	29.5	-	26.9
N#CCc1ccc(OCCCN2CCC(C(O)(c3ccccc3)c3ccccc3)CC2)cc1	-	.	.	-	.
COc1ccc(-c2cc(C(=O)NCCc3ccc(S(N)(=O)=O)cc3)c3ccccc3n2)cc1	54	-	-	-	-
O=C(C[N+]1(CC#Cc2ccccc2)CCOCC1)c1ccc(Cl)cc1	-	-	-	-	-
O=C(c1nc2ccc(Cl)cn2c1CN1CCCC1)N1CCc2ccccc2C1	-	-	-	47	-
O=C1NC[C@H](CCCCN2C[C@H](Cc3ccc(O)cc3)N(CC3CCCCC3)C(=O)C2=O)N(Cc2ccccc2)C1=O	-	.	.	-	.
COc1ccc(CC(N)c2csc(Nc3ccccn3)n2)cc1 (stereo unspecified)	-	-	-	-	-
CCN(CC)CCOC(=O)C1(c2ccccc2)CCCC1	-	-	100	-	-
CCN(CC)c1ccc(-c2c(C#N)c(N)nc(OC)c2C#N)cc1	57	-	-	-	-
CCCC(=O)Nc1ccc(C(=O)Nc2cc(C(F)(F)F)ccc2Cl)cc1	-	-	-	42	-
Cc1cc(N2CCN(c3ccccn3)CC2)n2nc(C)nc2n1	-	-	-	-	-
CC[C@H](C)[C@H]1CNC(=S)N1CC1CCN(CCCC2CCCC2)CC1	-	-	38	-	-
CN1CCC(=O)N([C@H](CSc2ccccc2)c2ccccc2)CC1	-	-	-	-	-
COc1ccc(-c2cc(C(=O)OC(C)C(=O)Nc3c(C)n(C)n(-c4ccccc4)c3=O)c3ccccc3n2)cc1 (stereo unspecified)	-	-	-	-	-
O=C(NC1CCN(C(=O)c2cccc([N+](=O)[O-])c2)CC1)c1ccccc1	-	-	-	-	-
C#CC1c2ccccc2CCN1CC=C (stereo unspecified)	-	.	.	-	.
CCN(CC)S(=O)(=O)c1cccc(NC(=O)CNc2cccc(S(=O)(=O)N3CCCC3)c2)c1	-	-	42	-	-
c1ccc(C(c2ccccc2)c2noc(CN3CCN(CC4CC4)CC3)n2)cc1	-	-	94	-	-
Clc1ccc(-c2nc3c4ccccc4ccn3c2Cc2ccsc2)cc1	-	.	.	-	.
CCOC(=O)C1C(=O)CC(C)(O)C(C(=O)OCC)C1/C=C/c1ccccc1 (stereo unspecified)	56	-	-	-	-
C[C@H]1[C@@H]2C[C@@]3(O[C@H](c4ccccn4)N=C3C[C@@H]1c1ccccc1)N(Cc1ccncc1)C2=O	-	.	.	-	.
COc1cccc(C(=O)N[C@@H](Cc2cccnc2)C(=O)N2CCC[C@H]2C(=O)NCc2ccccc2)c1	-	.	.	-	.
